Results from ChEMBL document CHEMBL1773052, “3-Trifluoromethylquinoxaline N,N'-dioxides as anti-trypanosomatid agents. Identification of optimal anti-T. cruzi agents and mechanism of action studies” (J Med Chem, 2011).
The source made the active and inactive calls. The calls are words filed in the database; no cut-off is given here.

Assays:
Salmonella typhimurium [1] = test: Mutagenic activity in Salmonella Typhimurium TA98 assessed as number of revertants at 0.05 to 4 ug/plate by Ames test in absence of S9 fraction; type: toxicity, organism-based; details: salmonella enterica subsp. enterica serovar typhimurium
How it was run: (§1)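 Direct plate incubation with S. typhimurium TA98 on minimal glucose agar. Toxicity to the strain tested first; doses run in triplicate from DMSO solutions, DMSO as negative control. Metabolic activation with 500 μL Aroclor-treated mouse liver S9. Positive controls: 4-nitro-o-phenylenediamine 20.0 μg/plate without S9; 2-aminofluorene 10.0 μg/plate with S9. Revertants counted manually; mutagenic if ≥2-fold the negative control at two consecutive doses.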

Trypanosoma cruzi [2] = test: Antitrypanosomal activity against Trypanosoma cruzi CL Brener clone infected in BALB/c mouse assessed as reduction of parasitemia level at 10 mg/kg/day, po by ELISA; type: functional, organism-based
How it was run: (§2)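 Male BALB/c or Swiss albino mice, 30 days old, SPF, infected ip with 10³ blood trypomastigotes (CL Brener or Y). Oral dosing in PBS for 10 days. Controls: 10 mice on PBS; treated groups of 8. Tail-vein parasitemia weekly for 60 days, mortality recorded. Anti-T. cruzi antibodies measured by ELISA, run twice, at 30 and 60 or 90 days post-infection.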

Trypanosoma cruzi [3] = test: Antitrypanosomal activity against Trypanosoma cruzi CL Brener clone infected in BALB/c mouse assessed as increase of mouse survival days at 10 mg/kg/day, po relative to control; type: functional
Trypanosoma cruzi [4] = test: Antitrypanosomal activity against Trypanosoma cruzi Y infected in Swiss albino mouse assessed as increase of mouse survival days at 10 mg/kg/day, po relative to control; type: functional
[5] = Cytotoxicity against mouse J774 cells; type: cell-based; details: read-out: ID50 (the source's name)
Trypanosoma cruzi [6] = test: Inhibition of mitochondrial dehydrogenase activity in Trypanosoma cruzi Y epimastigotes at 20 uM up to 120 mins by MTT assay
How it was run: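 Y-strain epimastigotes, 10⁶ per well in 500 μL medium, treated with 20 μM compound at 28 °C, untreated wells as time-matched controls. At each time point cells counted, then MTT (50 μL of 5 mg/mL in PBS) added for 4 h. Stopped with acidic isopropanol, A570 read. Activity given as percent of untreated control.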

Trypanosoma cruzi [7] = test: Antitrypanosomal activity against Trypanosoma cruzi Tulahuen 2 epimastigotes assessed as growth inhibition after 5 days; type: functional; details: Tulahuen 2, 120 h, read-out: ID50
How it was run: (§3)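 Epimastigotes grown axenically at 28 °C in BHI-tryptose + 5% FBS; a 10-day stationary culture was inoculated to 1 × 10⁶ cells/mL. Drug added from DMSO stock, final DMSO ≤0.4%, vehicle control. A600 read daily. PGI on day 5 corrects for day-0 absorbance, relative to control. […] Three independent experiments.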

[8] = Selectivity index, ratio of ID50 for mouse J774 cells to ID50 for Trypanosoma cruzi Tulahuen 2 epimastigotes; type: toxicity, cell-based; details: J774 cells versus Trypanosoma cruzi Tulahuen 2 epimastigotes, read-out: Selectivity Index
Trypanosoma cruzi [9] = test: Antitrypanosomal activity against Trypanosoma cruzi Tulahuen 2 epimastigotes assessed as growth inhibition at 25 uM after 5 days relative to control; type: functional; details: Tulahuen 2, 120 h, read-out: GI; how it was run: as §3
Trypanosoma cruzi [10] = test: Antitrypanosomal activity against Trypanosoma cruzi CL Brener clone infected in BALB/c mouse assessed as reduction of microbial antibody level at 10 mg/kg/day, po after 30 days by Wilconxon test; type: functional, organism-based; how it was run: as §2
Trypanosoma cruzi [11] = test: Antitrypanosomal activity against Trypanosoma cruzi Y infected in Swiss albino mouse assessed as reduction of parasitemia level at 10 mg/kg/day, po by ELISA; type: functional, organism-based; how it was run: as §2
Trypanosoma cruzi [12] = test: Antitrypanosomal activity against Trypanosoma cruzi CL Brener clone trypomastigotes in parasite infected BALB/c mouse blood assessed as parasite lysis at 250 ug/ml after 24 hrs relative to control; type: functional
How it was run: (§4)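 Blood from BALB/c mice 7 days post-infection, taken by cardiac puncture into 3.8% sodium citrate (7:3). Compounds dissolved in DMSO, diluted in PBS to 100 or 250 μg/mL. 10 μL mixed with 100 μL infected blood (~10⁶ parasites/mL), in triplicate. Shaken 10 min at RT, held 4 °C for 24 h. Parasites counted by microscopy; gentian violet 250 μg/mL as standard.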

Trypanosoma cruzi [13] = test: Antitrypanosomal activity against Trypanosoma cruzi CL Brener clone infected in BALB/c mouse assessed as reduction of microbial antibody level at 10 mg/kg/day, po after 90 days by Wilconxon test; type: functional, organism-based; how it was run: as §2
Salmonella typhimurium [14] = test: Mutagenic activity in Salmonella Typhimurium TA98 assessed as number of revertants at 0.05 to 4 ug/plate by Ames test in presence of S9 fraction; type: toxicity, organism-based; details: salmonella enterica subsp. enterica serovar typhimurium; how it was run: as §1
Trypanosoma cruzi [15] = test: Antitrypanosomal activity against Trypanosoma cruzi Y infected in Swiss albino mouse assessed as increase of mouse survival days at 50 mg/kg/day, po relative to control; type: functional
Trypanosoma cruzi [16] = test: Antitrypanosomal activity against Trypanosoma cruzi Y infected in Swiss albino mouse assessed as reduction of microbial antibody level at 50 mg/kg/day, po by Wilconxon test; type: functional, organism-based; how it was run: as §2
Trypanosoma cruzi [17] = test: Antitrypanosomal activity against Trypanosoma cruzi CL Brener clone infected in BALB/c mouse assessed as increase of mouse survival days at 50 mg/kg/day, po relative to control; type: functional
Trypanosoma cruzi [18] = test: Antitrypanosomal activity against Trypanosoma cruzi CL Brener clone infected in Swiss albino mouse assessed as increase of mouse survival days at 50 mg/kg/day, po relative to control; type: functional
Trypanosoma cruzi [19] = test: Antitrypanosomal activity against Trypanosoma cruzi CL Brener clone infected in BALB/c mouse assessed as reduction of microbial antibody level at 50 mg/kg/day, po after 90 days by Wilconxon test; type: functional, organism-based; how it was run: as §2
Salmonella typhimurium [20] = test: Mutagenic activity in Salmonella Typhimurium TA98 assessed as number of revertants at 0.2 to 15 ug/plate by Ames test in presence of S9 fraction; type: toxicity, organism-based; details: salmonella enterica subsp. enterica serovar typhimurium; how it was run: as §1
Salmonella typhimurium [21] = test: Mutagenic activity in Salmonella Typhimurium TA98 assessed as number of revertants at 0.2 to 15 ug/plate by Ames test in absence of S9 fraction; type: toxicity, organism-based; details: salmonella enterica subsp. enterica serovar typhimurium; how it was run: as §1
Trypanosoma cruzi [22] = test: Antitrypanosomal activity against Trypanosoma cruzi Y epimastigotes assessed as cell death at 25 uM after 2 days by MTT assay relative to control; type: functional
How it was run: (§5)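 Epimastigotes of each strain taken in exponential growth in BHI-tryptose with 5% FBS, 1 mL per well. Compounds added from DMSO and kept 2 days at 28 °C. Cells washed twice and resuspended in PBS-glucose (5.5 mM), then given 0.4 mg/mL MTT for 4 h at 28 °C. Lysis in SDS-isopropanol, OD read. Triplicate wells, six growth controls. PCyt taken against control, corrected for medium-only wells.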

Trypanosoma cruzi [23] = test: Antitrypanosomal activity against Trypanosoma cruzi Colombiana epimastigotes assessed as cell death at 25 uM after 2 days by MTT assay relative to control; type: functional; how it was run: as §5
Trypanosoma cruzi [24] = test: Antitrypanosomal activity against Trypanosoma cruzi CL Brener clone infected in Swiss albino mouse assessed as reduction of parasitemia level at 10 mg/kg/day, po after 55 days by ELISA; type: functional, organism-based; details: in the assay text read “after 53 days” for “after 55 days”; how it was run: as §2
Trypanosoma cruzi [25] = test: Antitrypanosomal activity against Trypanosoma cruzi CL Brener clone epimastigotes assessed as cell death after 2 days by MTT assay; type: functional; details: 48 h, read-out: ID50 (the source's name)
How it was run: (§6)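 Parasites in exponential growth, in BHI-tryptose + 5% FBS for T. cruzi or RPMI + 5% FBS for L. braziliensis, 28 °C, 24-well plates. Compounds in DMSO; miltefosine in ethanol. 2-day exposure, two PBS-glucose (5.5 mM) washes, then MTT 0.4 mg/mL for 4 h at 28 °C. SDS-isopropanol lysis, OD read. Triplicates, six growth controls.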

Trypanosoma cruzi [26] = test: Antitrypanosomal activity against Trypanosoma cruzi Y epimastigotes assessed as cell death after 2 days by MTT assay; type: functional; details: 48 h, read-out: ID50 (the source's name); how it was run: as §6
Trypanosoma cruzi [27] = test: Antitrypanosomal activity against Trypanosoma cruzi CL Brener clone infected in Swiss albino mouse assessed as increase of mouse survival days at 10 mg/kg/day, po relative to control; type: functional
Salmonella typhimurium [28] = test: Mutagenic activity in Salmonella Typhimurium TA98 assessed as number of revertants at 0.005 to 15 ug/plate by Ames test in absence of S9 fraction; type: toxicity, organism-based; details: salmonella enterica subsp. enterica serovar typhimurium; how it was run: as §1
Salmonella typhimurium [29] = test: Mutagenic activity in Salmonella Typhimurium TA98 assessed as number of revertants at 0.005 to 15 ug/plate by Ames test in presence of S9 fraction; type: toxicity, organism-based; details: salmonella enterica subsp. enterica serovar typhimurium; how it was run: as §1
Trypanosoma cruzi [30] = test: Antitrypanosomal activity against Trypanosoma cruzi CL Brener clone trypomastigotes in parasite infected BALB/c mouse blood assessed as parasite lysis at 100 ug/ml after 24 hrs relative to control; type: functional; how it was run: as §4
Trypanosoma cruzi [31] = test: Antitrypanosomal activity against Trypanosoma cruzi Y infected in Swiss albino mouse assessed as increase of mouse survival days at 30 mg/kg/day, po relative to control; type: functional
Leishmania braziliensis = test: Antileishmanial activity against Leishmania braziliensis MHOM/BR/00/LTB300 promastigotes assessed as cell death after 2 days by MTT assay; type: functional; details: MHOM/BR/00/LTB300, 48 h, read-out: ID50 (the source's name); how it was run: as §6
Trypanosoma cruzi [32] = test: Antitrypanosomal activity against Trypanosoma cruzi CL Brener clone epimastigotes assessed as cell death at 25 uM after 2 days by MTT assay relative to control; type: functional; how it was run: as §5
Trypanosoma cruzi [33] = test: Antitrypanosomal activity against Trypanosoma cruzi Y infected in Swiss albino mouse assessed as reduction of microbial antibody level at 10 to 30 mg/kg/day, po by Wilconxon test; type: functional, organism-based; how it was run: as §2
Trypanosoma cruzi [34] = test: Antitrypanosomal activity against Trypanosoma cruzi Y infected in Swiss albino mouse assessed as reduction of parasitemia level at 10 to 30 mg/kg/day, po by ELISA; type: functional, organism-based; how it was run: as §2

Which results are given for `CC(=O)c1c(C(F)(F)F)[n+]([O-])c2cc(F)c(F)cc2[n+]1[O-]`?
Activity (Salmonella typhimurium [1]): Toxic; Activity (Trypanosoma cruzi [2]): Active; survival at 10 mg/kg/day (Trypanosoma cruzi [3]): 100%; survival at 10 mg/kg/day (Trypanosoma cruzi [4]): 62.5%; CC50 [5]: 10600 nM; inhibition (Trypanosoma cruzi [6]): Active; IC50 (Trypanosoma cruzi [7]): 390 nM; selectivity ratio [8]: 27.2; inhibition of growth at 25 µM (Trypanosoma cruzi [9]): 100%; Activity (Trypanosoma cruzi [10]): Active; Activity (Trypanosoma cruzi [11]): inactive; Activity (Trypanosoma cruzi [12]): 80%; Activity (Trypanosoma cruzi [13]): Active; Activity (Salmonella typhimurium [14]): Toxic

Which results are given for `O=C(Cn1ccnc1[N+](=O)[O-])NCc1ccccc1` [BENZNIDAZOLE]?
survival at 50 mg/kg/day (Trypanosoma cruzi [15]): 87.5%; Activity (Trypanosoma cruzi [16]): Active; survival at 50 mg/kg/day (Trypanosoma cruzi [17]): 75%; survival at 50 mg/kg/day (Trypanosoma cruzi [18]): 100%; Activity (Trypanosoma cruzi [19]): inactive

Which IC50 (Trypanosoma cruzi [7]) does the source give for `CC(=O)c1c(C)[n+]([O-])c2cc(F)c(F)cc2[n+]1[O-]` here?
Its IC50 is 400 nM.

And the Activity (Salmonella typhimurium [20])?
The Activity was “Toxic”.

What about the inhibition of growth at 25 µM (Trypanosoma cruzi [9]) of the same molecule?
Its inhibition of growth at 25 µM is 100%.

What about the Activity (Salmonella typhimurium [21]) of the same molecule?
Its Activity is “Toxic”.

With `O=C(c1ccccc1)c1c(C(F)(F)F)[n+]([O-])c2cc(F)c(F)cc2[n+]1[O-]` as the molecule, how does the Activity (Trypanosoma cruzi [22]) read?
The Activity was 100%.

What about the Activity (Trypanosoma cruzi [2]) of the same molecule?
Its Activity is “Active”.

And the survival at 10 mg/kg/day (Trypanosoma cruzi [3])?
The survival at 10 mg/kg/day was 100%.

And the survival at 10 mg/kg/day (Trypanosoma cruzi [4])?
Its survival at 10 mg/kg/day is 100%.

And the CC50 [5]?
Its CC50 is 8000 nM.

What about the Activity (Trypanosoma cruzi [23]) of the same molecule?
The Activity was 100%.

And the Activity (Trypanosoma cruzi [24])?
Its Activity is “Active”.

And the inhibition (Trypanosoma cruzi [6])?
Its inhibition is “Active”.

What about the IC50 (Trypanosoma cruzi [25]) of the same molecule?
Its IC50 is 1100 nM.

And the IC50 (Trypanosoma cruzi [26])?
The IC50 was 1800 nM.

And the survival at 10 mg/kg/day (Trypanosoma cruzi [27])?
The survival at 10 mg/kg/day was 100%.

What about the IC50 (Trypanosoma cruzi [7]) of the same molecule?
The IC50 was 700 nM.

And the selectivity ratio [8]?
Its selectivity ratio is 11.4.

What about the inhibition of growth at 25 µM (Trypanosoma cruzi [9]) of the same molecule?
The inhibition of growth at 25 µM was 100%.

What about the Activity (Salmonella typhimurium [28]) of the same molecule?
Its Activity is “Non-toxic”.

What about the Activity (Salmonella typhimurium [29]) of the same molecule?
The Activity was “Non-toxic”.

And the Activity (Trypanosoma cruzi [30])?
Its Activity is 63%.

And the Activity (Trypanosoma cruzi [12])?
The Activity was 84%.

And the survival at 50 mg/kg/day (Trypanosoma cruzi [18])?
Its survival at 50 mg/kg/day is 100%.

And the survival at 30 mg/kg/day (Trypanosoma cruzi [31])?
The survival at 30 mg/kg/day was 87.5%.

And the IC50 (Leishmania braziliensis)?
Its IC50 is 1300 nM.

What about the Activity (Trypanosoma cruzi [32]) of the same molecule?
The Activity was 96%.

What about the Activity (Trypanosoma cruzi [33]) of the same molecule?
Its Activity is “Active”.

What about the Activity (Trypanosoma cruzi [34]) of the same molecule?
Its Activity is “Active”.
